According to ChEMBL document CHEMBL1134105, “Enantioselective synthesis and complement inhibitory assay of A/B-ring partial analogues of oleanolic acid” (Bioorg Med Chem Lett, 2001):
Calls of active or inactive are those of the source. The calls are words filed in the database; no cut-off is given here.

Key:
[1] = organism: Homo sapiens; experiment: In vitro concentration required to inhibit classical pathway complement induced hemolysis in human; NA= not active; assay type: functional
Procedure, shortened: (§1)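 Classical pathway complement inhibition was tested in vitro; IC50 values are means of three experiments with standard deviation.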

[2] = test system: SK-MEL; experiment: Cytotoxicity against human malignant melanoma cell line SK-MEL; NA= not active; assay type: functional, cell-based
Procedure, shortened: (§2)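 SK-MEL human malignant melanoma cells, 25,000 per well, were exposed to compound solutions for 72 h. Viable cells were counted by neutral red uptake: cells were washed with saline, incubated 1.5 h in 0.17% neutral red in serum-free RPMI, then washed again to remove extracellular dye.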

[3] = In vitro therapeutic index (IC50 cytotoxicity/ IC50 complement inhibition) was determined; assay type: functional
[4] = organism: Homo sapiens; experiment: In vitro concentration required to inhibit classical pathway complement induced hemolysis in human; assay type: functional; procedure, shortened: as §1
[5] = test system: SK-MEL; experiment: Cytotoxicity against human malignant melanoma cell line SK-MEL; assay type: functional, cell-based; procedure, shortened: as §2
[6] = In vitro therapeutic index (IC50 cytotoxicity/ IC50 complement inhibition) was determined; ND=not active; assay type: functional

Compound | IC50 [1] | IC50 [2] | TI [3] | IC50 [4] [µM] | IC50 [5] [µM] | TI [6]
COC(=O)c1ccc(/C=C/[C@H]2CCCC3C(C)(C)[C@@H](O)CC[C@@]32C)cc1 (stereo partly specified) | Not Active | Not Active |  |  |  | 
CC1(C)C2CC[C@@H](Cc3ccccc3C(=O)O)C[C@@]2(C)CC[C@@H]1O (stereo partly specified) |  |  | 0.8 | 616 | 484 | 
CC1(C)C2CCC[C@H](/C=C/c3ccc(C(=O)O)cc3)[C@@]2(C)CC[C@@H]1O (stereo partly specified) |  |  | 0.6 | 623 | 380 | 
COc1ccc(CO[C@H]2CC[C@]3(C)CC(Cc4cccc(C(=O)O)c4)CCC3C2(C)C)cc1 (single isomer, unassigned) |  |  | 0.4 | 488 | 180 | 
CC1(C)C2CCC[C@H](/C=C/c3ccccc3C#N)[C@@]2(C)CC[C@@H]1O (stereo partly specified) | Not Active |  |  |  | 155 | 
CC1(C)C2CCC[C@H](/C=C/c3cccc(C(=O)O)c3)[C@@]2(C)CC[C@@H]1O (stereo partly specified) |  |  | 0.5 | 550 | 269 | 
CC1(C)CC[C@]2(C(=O)O)CC[C@]3(C)C(=CC[C@@H]4[C@@]5(C)CC[C@H](O)C(C)(C)[C@@H]5CC[C@]43C)[C@@H]2C1 [OLEANOLIC_ACID] |  |  | 1.55 |  |  | 
COc1ccc(CO[C@H]2CC[C@]3(C)CC(Cc4ccc(C(=O)O)cc4)CCC3C2(C)C)cc1 (single isomer, unassigned) | Not Active |  |  |  | 200 | inactive
CC1(C)C2CCC(Cc3cccc(C(=O)O)c3)C[C@@]2(C)CC[C@@H]1O (single isomer, unassigned) |  |  | 0.6 | 601 | 333 | 
CC1(C)C2CCC[C@H](/C=C/c3ccccc3C(=O)O)[C@@]2(C)CC[C@@H]1O (stereo partly specified) |  |  | 0.6 | 633 | 380 | 
CC1(C)C2CCC(Cc3ccc(C(=O)O)cc3)C[C@@]2(C)CC[C@@H]1O (single isomer, unassigned) |  |  | 0.6 | 610 | 378 | 
COc1ccc(CO[C@H]2CC[C@]3(C)C[C@H](Cc4ccccc4C(=O)O)CCC3C2(C)C)cc1 (stereo partly specified) | Not Active |  |  |  | 166 | 
